Assay outcomes from PubChem BioAssay.
Most compounds without a hit are left out; they make up all but 2.4% or so of the library.
p-CIP stab down: p/CIP protein destabilization; Q05BA5; F442A p/CIP-EGFP cells, EGFP fluorescence, 16 h; decrease of EGFP signal, % at 10 µM; 0.01% of 290,000 active;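 active means EGFP signal decrease of at least 30% at 10 µM or well 3 SD below plate mean, unless failing retest; inactive means the rest, including hits failing retest or dose response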
H9c2 protect: modulators protecting cardiomyocytes from myocardial damage | protection from H2O2 cell death, % at 20 µM | 0.63% of 360,000 active | H9c2 cardiomyocytes, H2O2 injury protection, ATPLite, 2 h;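 active means compounds giving at least 50% protection of heart cells from peroxide-induced death in the single-dose screen, raw or plate-pattern-corrected value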;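 further: 0% = DMSO wells with peroxide and 100% = DMSO wells without peroxide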
PP5 inh: PP5 (human) phosphatase inhibition. purified PP5c, OMFP substrate fluorescence. 0.18% of 320,000 active. P53041. inhibition, % at 6.7 µM. AID 1987;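 active means inhibition above the campaign's mean inhibition across all tested compounds plus 3 SD, cut at about 9.5% in these data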;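 further: 0% = DMSO only and 100% = 100 µM cantharidin control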
Target sequence (P53041 whole entry, looked up): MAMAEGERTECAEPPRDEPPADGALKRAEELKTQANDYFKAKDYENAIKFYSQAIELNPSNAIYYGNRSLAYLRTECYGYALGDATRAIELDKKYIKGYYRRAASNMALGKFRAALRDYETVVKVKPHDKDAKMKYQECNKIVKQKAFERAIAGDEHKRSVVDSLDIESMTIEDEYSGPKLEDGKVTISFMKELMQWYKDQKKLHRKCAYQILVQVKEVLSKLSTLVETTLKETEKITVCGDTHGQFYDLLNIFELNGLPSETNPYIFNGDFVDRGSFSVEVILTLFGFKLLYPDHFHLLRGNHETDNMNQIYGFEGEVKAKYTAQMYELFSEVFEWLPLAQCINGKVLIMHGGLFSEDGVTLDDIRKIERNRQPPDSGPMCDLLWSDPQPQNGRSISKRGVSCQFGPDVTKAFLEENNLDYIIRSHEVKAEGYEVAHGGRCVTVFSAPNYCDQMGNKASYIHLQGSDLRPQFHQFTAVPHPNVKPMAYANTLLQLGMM
Fh CTSL1 inh: cathepsin L1 inhibition, PFM18AAP counter-screen. recombinant F. hepatica cathepsin L1, Z-Leu-Arg-MCA fluorescence. 0.49% of 300,000 active. inhibition, % at 5.96 µM;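 active means inhibition above the mean of all tested compounds plus 3 SD, set per screening campaign, cut at about 17% in these data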;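 further: 0% = plate median of test compound wells and 100% = 1 µM Z-Phe-Ala-diazomethylketone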
T cruzi inh: blocks replication of Trypanosoma cruzi. T. cruzi beta-gal in NIH3T3, luminescence, 90 h. inhibition, % (no concentration beside the values). 1.4% of 300,000 active. AID 1885;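 active means mean inhibition across valid replicates above about 55%, limit read from the data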;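 further: signal also drops with host cell toxicity which is not excluded here; 0% = plate median of DMSO wells and 100% = zero luminescence signal; higher percent means less beta-gal luminescence so fewer parasites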
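Test system: β-gal T. cruzi (Tulahuen C4) inside NIH/3T3 cells / Quantity: 5,000 cells/well / Measured by: luminescence from GalScreen with 0.05% NP40, read after 60 min / Medium: DMEM plus 2% FBS / Measure: parasite load inhibition, % / Reagent: Tulahuen C4 trypomastigotes, 5000/well / Schedule: co-culture of at least 90 h after 3 h attachment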
JMJD2C inh: human JMJD2C demethylase inhibition | GST-JMJD2C(1-420) H3K9me3 demethylation, DELFIA europium | inhibition, % at 2.35 µM | 0.069% of 330,000 active | AID 2099;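 active means more than half of a compound's replicate wells show inhibition beyond 50%, single wells judged on their own value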;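 further: signal counts dimethyl H3K9 product captured on neutravidin plate; 0% = median of DMSO wells and 100% = 0.3 times that DMSO median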
Starred values were filed as active, the others as inactive; nt = no result given.

SMILES | p-CIP stab down | H9c2 protect | PP5 inh | Fh CTSL1 inh | T cruzi inh | JMJD2C inh
Cn1nnnc1SCCNCc1cccc2ccccc12 | -11 | 5 | 1 | 0 | 70* | 7
CCN(CC)CCN(C(=O)C1=COCCO1)c1nc2ccc(C)cc2s1 | 5 | 4 | 1 | 2 | 59* | -3
Cc1ccc(CN(Cc2cccnc2)C(=O)CN2C(=O)COc3ccccc32)o1 | -1 | 4 | 4 | -3 | 55* | -30
CC(NC(=O)C12CC3CC(C)(CC(C)(C3)C1)C2)c1ccncc1 (configuration not stated) | -6 | 3 | -1 | -6 | 12 | 12
NCCc1ccn[nH]1 | nt | -10 | -2 | -1 | nt | nt
CC(C)CC(C(=O)NC1CCCC1)N(Cc1cccs1)C(=O)c1snc(C(N)=O)c1N (configuration not stated) | -2 | 48 | 0 | 2 | 12 | 0
CC(C)O/C(=N/S(=O)(=O)c1ccc(Cl)cc1)c1ccccc1 | nt | 4 | nt | nt | nt | nt
CCOC(=O)c1cn2nc(-c3ccc(OC)cc3)cc2nc1C1CCN(C(=O)OC(C)(C)C)CC1 | 4 | -13 | 2 | 0 | 59* | 87
O=C(O)c1cccc(-n2sc3ccccc3c2=O)c1 | nt | 78* | -1 | nt | nt | 1
CC[N+]1=C(C)C(C)(C)c2cc(C)ccc21 | -58 | -19 | 1 | 0 | 57* | 9
Cc1ccc(S(=O)(=O)NCC(=O)Nc2cccnc2)cc1C | nt | 2 | nt | nt | nt | 7
COc1ccc(/C=N/NC(=O)CCSc2nc3ccccc3s2)cc1OC | -5 | 7 | 2 | 4 | -1 | 13
CN([C@@H](Cc1ccc(OS(=O)(=O)c2cccc3cnccc23)cc1)C(=O)N1CCN(c2ccccc2)CC1)S(=O)(=O)c1cccc2cnccc12 | -3 | 16 | 1 | -1 | 57* | nt
O=C(NC1CCCC1)C(c1cccnc1)N(C(=O)c1csnn1)c1ccccc1 (configuration not stated) | 3 | 14 | 6 | 0 | -4 | 11
Cc1ccccc1OCC(=O)Nc1cc(S(=O)(=O)N2CCCCC2)ccc1N1CCN(C)CC1 | -10 | 2 | 4 | -8 | 58* | 8
COc1ccc(NC(=O)C2(C)CCN2CCOc2ccc(C)cc2)cc1OC (configuration not stated) | nt | 0 | nt | nt | nt | nt
O=C(NC1CCCC1)c1ccc([N+](=O)[O-])s1 | -5 | 2 | 1 | 0 | 72* | -12
ON(CCc1ccccn1)CCc1ccccn1 | nt | 0 | nt | nt | nt | nt
Oc1c(N=Nc2ccccn2)ccc2ccccc12 | -5 | -8 | 2 | 3 | 73* | -3
O=C(CCNS(=O)(=O)c1ccc(Br)s1)NC1CCCC1 | -2 | 4 | 0 | -2 | 7 | -5
CCOC(=O)N1CCC(n2c(SCC(=O)N3CCC(C)CC3)nc3ccccc3c2=O)CC1 | 9 | 67* | 3 | -1 | 35 | -1
Cc1ccccc1NC(=S)NC(NC(=O)COc1ccccc1)C(Cl)(Cl)Cl (configuration not stated) | -7 | -8 | 4 | -2 | 9 | 7
CC(C(=O)NN)n1nnc(N2CCOCC2)n1 (configuration not stated) | 1 | 4 | -3 | -1 | nt | 5
CS(=O)(=O)c1nc(-c2ccccc2)cc(C(F)(F)F)n1 | -12 | -38 | 4 | 7 | 65* | -37
COc1ccc(CC(=O)Nc2nccs2)cc1OC | 5 | -6 | 1 | -5 | -4 | 2
SMILES | p-CIP stab down | H9c2 protect | PP5 inh | Fh CTSL1 inh | T cruzi inh | JMJD2C inh
CCN(CCCc1ccccc1)CCCc1ccccc1 | -5 | 5 | 3 | -4 | 36 | -8
CCOC(=O)C1=C(CC)Nc2ccccc2N=C1NC(=O)c1ccc(S(=O)(=O)N2CCOCC2)cc1 | 4 | 22 | 2 | 2 | 4 | 16
CC1CCCC(NC(=O)NC(=O)CCl)C1C (configuration not stated) | -27 | -5 | 1 | 24* | -18 | -15
O=C(COC(=O)Cn1[nH]c(=O)c2ccccc2c1=O)NNC(=O)c1ccc(Br)cc1 | nt | 83* | 2 | nt | nt | nt
CC(NCc1ccccc1O)C12CC3CC(CC(C3)C1)C2 (configuration not stated) | 14 | -9 | 0 | 1 | 16 | 7
COc1ccc(-n2cnc3cc(NS(=O)(=O)c4ccc(C)cc4)ccc32)cc1 | -6 | -5 | 12* | 0 | nt | 5
NC(=O)N/N=C/c1ccc([N+](=O)[O-])o1 | nt | 7 | 0 | 4 | nt | nt
O=S(=O)(O)CCS | nt | 0 | 1 | 1 | -28 | -6
